In one test the target is T1, WT mIL-2 (Mus musculus, UniProt P04351).
T1 sequence (P04351 21-169): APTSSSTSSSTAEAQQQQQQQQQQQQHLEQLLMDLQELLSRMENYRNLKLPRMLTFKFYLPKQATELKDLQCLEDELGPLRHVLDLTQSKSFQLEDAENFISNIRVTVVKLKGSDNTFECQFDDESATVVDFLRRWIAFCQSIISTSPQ
The test can be described thus: NMR titration with line shape analysis. In kind it is binding. Put shortly: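 Kd derived by line-shape analysis (TITAN) of fast-exchange shifts of the V129γ2 and L133δ2 methyl peaks. Errors propagated from spectral signal-to-noise.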

Test [1] deals with wild-type mouse interleukin-2 (mouse, UniProt P04351). The test can be described thus: ITC.
The test system of test [2] is IL-2Rα+ mouse CTLL-2 cells. Briefly: STAT5 phosphorylation. Type of test: cell-based. The following applies: IL-2Rα+ CTLL-2 cells.
For the next test, the target named is JES6-1. Briefly: Isothermal titration calorimetry of mIL-2 into JES6-1. Type of test: binding. The note with it: ITC.

Usually Kd stands for a measure of binding affinity in units of concentration. Take `COC(=O)[C@H](Cc1ccc(C#Cc2ccccc2)cc1)NC(=O)C[C@H]1CCCN(C(=N)N)C1` [Ro 26-4550]: the affinity on WT mIL-2, expressed as Kd, was 39400 ± 5500 nM.

B1: JES6-1 anti-mouse IL-2 monoclonal antibody (antibody, V domains shown)
VH: EIQLQQSGPELRRPGSSVKLSCKASGYNITDYLIHWVRHRPEHGLEWIGWIDPEDGETRYAQKFQSKATLTADTSSNAAYMQLSSLTPEDTATYFCARSLDSTYIYPFAYWGQGTLVTVSS
VL: DIVMTQSPFSLAVSEGEMVTINCKSSQSLLSSGNQKNYLAWYQQKPGQSPKLLIYYASTGQSGVPDRFIGSGSGTDFTLTISDVQAEDLADYYCLQHYISPPTFGAGTKLELK
Turning to B1, in test [1], the Kd is 2 nM and the dH is 12.7 kcal⋅mol^−1. In test [2], the “effect of JES6-1 on mIL-2-mediated STAT5 activation” value was “fivefold reduced”.

B2: WT mIL-2: wild-type mouse interleukin-2 (amino acids 1-149), recombinant, expressed in E. coli (protein, UniProt P04351 21-169, looked up)
Interleukin-2: APTSSSTSSSTAEAQQQQQQQQQQQQHLEQLLMDLQELLSRMENYRNLKLPRMLTFKFYLPKQATELKDLQCLEDELGPLRHVLDLTQSKSFQLEDAENFISNIRVTVVKLKGSDNTFECQFDDESATVVDFLRRWIAFCQSIISTSPQ
On JES6-1 (20 °C, 20 mM phosphate pH 7.2, 150 mM NaCl), B2 returned a Kd of 2 nM.

B3: R52A mIL-2: designed point mutant R52A of mouse IL-2 that eliminates all C-capping interactions (protein)
chain: APTSSSTSSSTAEAQQQQQQQQQQQQHLEQLLMDLQELLSRMENYRNLKLPAMLTFKFYLPKQATELKDLQCLEDELGPLRHVLDLTQSKSFQLEDAENFISNIRVTVVKLKGSDNTFECQFDDESATVVDFLRRWIAFCQSIISTSPQ
For B3, the “effect of JES6-1 on mIL-2-mediated STAT5 activation” value in test [2] is on record as “independent of JES6-1”. The “decrease in binding affinity relative to WT mIL-2” value in the test on JES6-1 is given as 1,000 fold.

The values above are taken from paper PMC7132253 (Proceedings of the National Academy of Sciences of the …, 2020).
